Results from ChEMBL document CHEMBL1141617, “Synthesis and evaluation of antitumoral activity of ester and amide derivatives of 2-arylamino-6-trifluoromethyl-3-pyridinecarboxylic acids” (2008).

What was measured:
Format in all cases: functional
[1] = tested on: IGROV-1; assay: Growth inhibition of human IGROV1 cells
Outline: (§1)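 NCI 60 human tumour cell line panel grown in RPMI1640 with 5% fetal calf serum and 2 mM L-glutamine. Cells seeded at a density set by each line's growth characteristics and preincubated 24 h. Compounds added in DMSO at 10^-4 to 10^-8 M (five 10-fold dilutions) and left 48 h continuously. Growth read by sulforhodamine B protein stain. GI50 is the molar concentration giving 50% net growth inhibition.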

[2] = tested on: SNB-75; assay: Growth inhibition of human SNB75 cells; outline: as §1
[3] = tested on: CAKI-1; assay: Growth inhibition of human CAKI1 cells; outline: as §1
[4] = tested on: NCI-H226; assay: Growth inhibition of human NCI-H226 cells; outline: as §1
[5] = Growth inhibition of human NCI-322M cells; outline: as §1
[6] = tested on: LOX IMVI; assay: Growth inhibition of human LOXIMVI cells; outline: as §1
[7] = tested on: SK-MEL-5; assay: Growth inhibition of human SK-MEL5 cells; settings: for TGI: read-out: Log TGI (converted); outline: as §1
[8] = tested on: Hs-578T; assay: Growth inhibition of human HS578T cells; outline: as §1
[9] = tested on: HOP-92; assay: Growth inhibition of human HOP92 cells; settings: for TGI: read-out: Log TGI (converted); outline: as §1
[10] = tested on: HL-60; assay: Growth inhibition of human HL60 cells; outline: as §1
[11] = tested on: SR; assay: Growth inhibition of human SR cells; outline: as §1
[12] = tested on: EKVX; assay: Growth inhibition of human EKVX cells; outline: as §1
[13] = tested on: COLO 205; assay: Growth inhibition of human COLO205 cells; outline: as §1
[14] = tested on: HCT-15; assay: Growth inhibition of human HCT15 cells; outline: as §1
[15] = tested on: KM12; assay: Growth inhibition of human KM12 cells; outline: as §1
[16] = tested on: U-251; assay: Growth inhibition of human U251 cells; outline: as §1
[17] = tested on: Malme-3M; assay: Growth inhibition of human MALME3M cells; outline: as §1
[18] = tested on: SK-OV-3; assay: Growth inhibition of human SKOV3 cells; outline: as §1
[19] = tested on: A498; assay: Growth inhibition of human A498 cells; outline: as §1
[20] = tested on: ACHN; assay: Growth inhibition of human ACHN cells; outline: as §1
[21] = tested on: MDA-MB-231; assay: Growth inhibition of human MDA-MB-231 cells; outline: as §1
[22] = tested on: MCF7; assay: Growth inhibition of human MCF7 cells; outline: as §1
[23] = tested on: OVCAR-3; assay: Growth inhibition of human OVCAR-3 cells; outline: as §1
[24] = tested on: CCRF-CEM; assay: Growth inhibition of human CCRF-CEM cells; outline: as §1
[25] = tested on: NCI-H522; assay: Growth inhibition of human NCI-H522 cells; outline: as §1
[26] = tested on: HCC 2998; assay: Growth inhibition of human HCC2998 cells; outline: as §1
[27] = tested on: PC-3; assay: Growth inhibition of human PC3 cells; outline: as §1
[28] = tested on: T47D; assay: Growth inhibition of human T47D cells; outline: as §1
[29] = Growth inhibition of human H23 cells; settings: NCI-H23; outline: as §1
[30] = tested on: UO-31; assay: Growth inhibition of human UO31 cells; outline: as §1

Cc1cc(Cl)ccc1Nc1nc(C(F)(F)F)ccc1C(=O)N1CCN(c2cccc(Cl)c2)CC1
GI50 [1]: 1.78 µM | GI50 [2]: 1.12 µM

Cc1ccc(Cl)cc1Nc1nc(C(F)(F)F)ccc1C(=O)N1CCN(c2ccc(F)cc2)CC1
GI50 [1]: 0.132 µM | GI50 [3]: 1.51 µM | GI50 [2]: < 0.01 µM

Cc1ccc(Cl)cc1Nc1nc(C(F)(F)F)ccc1C(N)=O
GI50 [4]: 1.45 µM | TGI ([4]; read-out: Log TGI (converted)): 9.77 µM | GI50 [5]: 2.04 µM | GI50 [6]: 2.24 µM | GI50 [7]: 1.91 µM | TGI [7]: 6.61 µM | GI50 [8]: 0.813 µM | TGI ([8]; read-out: Log TGI (converted)): 3.98 µM

Cc1cc(Cl)ccc1Nc1nc(C(F)(F)F)ccc1C(=O)Nc1cccc(C(F)(F)F)c1
GI50 [6]: 2.82 µM | TGI ([6]; read-out: Log TGI (converted)): 8.51 µM | GI50 [7]: 2.82 µM | TGI [7]: 9.33 µM | GI50 [9]: 2.19 µM | TGI [9]: 8.13 µM | GI50 [10]: 2.04 µM | TGI ([10]; read-out: Log TGI (converted)): 4.68 µM | GI50 [11]: 2.57 µM | TGI ([11]; read-out: Log TGI (converted)): 8.32 µM | GI50 [12]: 1.86 µM | GI50 [13]: 2.51 µM | TGI ([13]; read-out: Log TGI (converted)): 6.17 µM | GI50 [14]: 2.57 µM | TGI ([14]; read-out: Log TGI (converted)): 7.41 µM | GI50 [15]: 2.09 µM | GI50 [16]: 3.02 µM | TGI ([16]; read-out: Log TGI (converted)): 9.77 µM | GI50 [17]: 2 µM | TGI ([17]; read-out: Log TGI (converted)): 9.12 µM | GI50 [18]: 2.45 µM | GI50 [19]: 2.82 µM | TGI ([19]; read-out: Log TGI (converted)): 7.41 µM | GI50 [20]: 2.75 µM | TGI ([20]; read-out: Log TGI (converted)): 8.91 µM | GI50 [21]: 2.04 µM | TGI ([21]; read-out: Log TGI (converted)): 8.13 µM | GI50 [22]: 2.29 µM | TGI ([22]; read-out: Log TGI (converted)): 7.76 µM

Cc1ccc(Cl)cc1Nc1nc(C(F)(F)F)ccc1C(=O)N1CCN(c2cccc(Cl)c2)CC1
GI50 [11]: 2.75 µM

COc1cc(NC(=O)c2ccc(C(F)(F)F)nc2Nc2ccc(Cl)cc2C)cc(OC)c1OC
GI50 [23]: 2.4 µM | GI50 [24]: 1.58 µM | GI50 [10]: 1.74 µM | GI50 [15]: 1.55 µM | GI50 [25]: 1.62 µM | GI50 [26]: 1.91 µM | TGI ([26]; read-out: Log TGI (converted)): 5.62 µM | GI50 [1]: 0.955 µM | GI50 [27]: 1.86 µM | GI50 [28]: 2.45 µM | GI50 [29]: 2.19 µM

COc1ccc(N2CCN(C(=O)c3ccc(C(F)(F)F)nc3Nc3cc(Cl)ccc3C)CC2)cc1
GI50 [7]: 0.955 µM | GI50 [9]: 1.48 µM | TGI [9]: 7.94 µM | GI50 [1]: 0.0513 µM | GI50 [3]: 1.38 µM | GI50 [30]: 1.7 µM
